Data as given in ChEMBL document CHEMBL1143008, “Synthesis and biological evaluation of chiral alpha-aminoanilides with central antinociceptive activity” (2007).

Experiments:
Format in all cases: functional
Mus musculus [1] = assay: Antinociceptive effect in atropine treated Swiss Albino mouse assessed as licking latency at 50 mg/kg, sc by hotplate test; conditions: route subcutaneous
Summary of the method: (§1)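 Antagonist pretreatment before s.c. test compound in male Swiss albino mice: atropine 5 mg/kg i.p., or hemicholinium-3 1 µg per mouse i.c.v. The i.c.v. dose was 5 µL in isotonic saline under ether anaesthesia. Paw-licking latency on a 52.5 °C hot plate was read at each compound's time of maximum effect, compared with saline-saline mice. Cutoff was 45 s.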

Mus musculus [2] = assay: Antinociceptive effect in Swiss Albino mouse assessed as licking latency at 50 mg/kg, sc after 15 mins by hotplate test; conditions: route subcutaneous
Summary of the method: (§2)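 Hot-plate test at 52.5 ± 0.1 °C in male Swiss albino mice (23-30 g) after s.c. dosing. The endpoint was fore- or hind-paw licking, timed before and at intervals up to 60 min. Mice scoring below 12 or above 18 s at pretest were rejected, with a 45 s cutoff. Mean ± SEM.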

Mus musculus [3] = assay: Antinociceptive activity in sc dosed Swiss Albino mouse by hotplate test
Summary of the method: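 Male Swiss albino mice (23-30 g), s.c. dosing. Paw-licking latency on a 52.5 ± 0.1 °C hot plate, read before and up to 60 min after dosing. Mice outside 12-18 s at pretest were excluded; cutoff was 45 s. […] was fitted from the dose-response data with a constrained four-parameter logistic model.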

Mus musculus [4] = assay: Effect on motor coordination in Swiss Albino mouse assessed as number of falls from rotarod at 50 mg/kg after 30 mins relative to CMC
Summary of the method: (§3)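 Motor coordination of male Swiss albino mice on the rota-rod, counted as number of falls, before dosing and 15, 30 and 45 min after. Each value is the mean of 6-8 mice, compared with vehicle-treated controls.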

Mus musculus [5] = assay: Effect on motor coordination in Swiss Albino mouse assessed as number of falls from rotarod at 50 mg/kg after 15 mins relative to CMC; summary of the method: as §3
Mus musculus [6] = assay: Effect on motor coordination in Swiss Albino mouse assessed as number of falls from rotarod at 50 mg/kg after 45 mins relative to CMC; summary of the method: as §3
Mus musculus [7] = assay: (§4) Antinociceptive effect in Swiss Albino mouse assessed as licking latency at 5 mg/kg, sc after 15 mins by hotplate test; conditions: route subcutaneous
Mus musculus [8] = assay: Antinociceptive effect in atropine treated Swiss Albino mouse assessed as licking latency at 30 mg/kg, sc by hotplate test; conditions: route subcutaneous; summary of the method: as §1
Mus musculus [9] = assay: Antinociceptive effect in Swiss Albino mouse assessed as licking latency at 30 mg/kg, sc after 15 mins by hotplate test; conditions: route subcutaneous; summary of the method: as §2
Mus musculus [10] = assay: Antinociceptive effect in Swiss Albino mouse assessed as licking latency at 15 mg/kg, sc after 15 mins by hotplate test; conditions: route subcutaneous; summary of the method: as §2
Mus musculus [11] = assay: Antinociceptive effect in Swiss Albino mouse assessed as licking latency at 10 mg/kg, sc after 15 mins by hotplate test; conditions: route subcutaneous
Mus musculus [12] = assay: Antinociceptive effect in atropine treated Swiss Albino mouse assessed as licking latency at 10 mg/kg, sc by hotplate test; conditions: route subcutaneous; summary of the method: as §1
Mus musculus [13] = assay: Effect on motor coordination in Swiss Albino mouse assessed as number of falls from rotarod at 10 mg/kg after 45 mins relative to CMC; summary of the method: as §3
Mus musculus [14] = assay: Effect on motor coordination in Swiss Albino mouse assessed as number of falls from rotarod at 10 mg/kg after 15 mins relative to CMC; summary of the method: as §3
Mus musculus [15] = assay: Effect on motor coordination in Swiss Albino mouse assessed as number of falls from rotarod at 10 mg/kg after 30 mins relative to CMC; summary of the method: as §3
Mus musculus [16] = assay: Antinociceptive effect in hemicolinium-3 treated Swiss Albino mouse assessed as licking latency at 10 mg/kg, sc by hotplate test; conditions: route subcutaneous; summary of the method: as §1
Mus musculus [17] = assay: Antinociceptive effect in Swiss Albino mouse assessed as licking latency at 5 mg/kg, sc after 60 mins by hotplate test; conditions: route subcutaneous
Summary of the method: (§5)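 Male Swiss albino mice (23-30 g) got 1, 5 or 10 mg/kg s.c. or saline. Fore- or hind-paw licking latency on a 52.5 ± 0.1 °C plate was taken before dosing and at 15, 30, 45 and 60 min. Pretest range was 12-18 s (others rejected) with a 45 s cutoff. Each value is the mean of at least 10 mice; mean ± SEM.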

Mus musculus [18] = assay: as §4; conditions: route subcutaneous; summary of the method: as §5; remark: listed apart in the source
Mus musculus [19] = assay: Antinociceptive effect in Swiss Albino mouse assessed as licking latency at 1 mg/kg, sc after 30 mins by hotplate test; conditions: route subcutaneous; summary of the method: as §5
Mus musculus [20] = assay: Antinociceptive effect in Swiss Albino mouse assessed as licking latency at 10 mg/kg, sc after 30 mins by hotplate test; conditions: route subcutaneous; summary of the method: as §5
Mus musculus [21] = assay: Antinociceptive effect in Swiss Albino mouse assessed as licking latency at 1 mg/kg, sc after 45 mins by hotplate test; conditions: route subcutaneous; summary of the method: as §5
Mus musculus [22] = assay: Antinociceptive effect in Swiss Albino mouse assessed as licking latency at 5 mg/kg, sc after 30 mins by hotplate test; conditions: route subcutaneous; summary of the method: as §5
Mus musculus [23] = assay: Antinociceptive effect in Swiss Albino mouse assessed as licking latency at 1 mg/kg, sc after 60 mins by hotplate test; conditions: route subcutaneous; summary of the method: as §5
Mus musculus [24] = assay: Antinociceptive effect in Swiss Albino mouse assessed as licking latency at 10 mg/kg, sc after 45 mins by hotplate test; conditions: route subcutaneous; summary of the method: as §5
Mus musculus [25] = assay: Antinociceptive effect in Swiss Albino mouse assessed as licking latency at 5 mg/kg, sc after 45 mins by hotplate test; conditions: route subcutaneous; summary of the method: as §5
Mus musculus [26] = assay: Antinociceptive effect in Swiss Albino mouse assessed as licking latency at 1 mg/kg, sc after 15 mins by hotplate test; conditions: route subcutaneous; summary of the method: as §5
Mus musculus [27] = assay: Antinociceptive effect in Swiss Albino mouse assessed as licking latency at 10 mg/kg, sc after 60 mins by hotplate test; conditions: route subcutaneous; summary of the method: as §5
Mus musculus [28] = assay: Effect on motor coordination in Swiss Albino mouse assessed as number of falls from rotarod at 30 mg/kg after 45 mins relative to CMC; summary of the method: as §3
Mus musculus [29] = assay: Effect on motor coordination in Swiss Albino mouse assessed as number of falls from rotarod at 30 mg/kg after 30 mins relative to CMC; summary of the method: as §3
Mus musculus [30] = assay: Effect on motor coordination in Swiss Albino mouse assessed as number of falls from rotarod at 30 mg/kg after 15 mins relative to CMC; summary of the method: as §3
Mus musculus [31] = assay: Antinociceptive effect in Swiss Albino mouse assessed as licking latency at 20 mg/kg, sc after 15 mins by hotplate test; conditions: route subcutaneous; summary of the method: as §2
Mus musculus [32] = assay: Antinociceptive effect in Swiss Albino mouse assessed as licking latency at 40 mg/kg, sc after 15 mins by hotplate test; conditions: route subcutaneous; summary of the method: as §2
Mus musculus [33] = assay: Antinociceptive effect in hemicolinium-3 treated Swiss Albino mouse assessed as licking latency at 50 mg/kg, sc by hotplate test; conditions: route subcutaneous; summary of the method: as §1

Compound: Cc1cc(Cl)ccc1NC(=O)[C@H](C)N
- Activity (Mus musculus [1]): 20.5 s
- Activity (Mus musculus [2]): 21.1 s
- ED50 (Mus musculus [3]): 41.3 mg/kg

Compound: Cc1cc(Cl)ccc1NC(=O)[C@@H](C)N
- Activity (Mus musculus [4]): 1.1
- Activity (Mus musculus [1]): 25 s
- Activity (Mus musculus [5]): 1.5
- Activity (Mus musculus [2]): 25.5 s
- Activity (Mus musculus [6]): 0.8
- ED50 (Mus musculus [3]): 39.2 mg/kg

Compound: C[C@H](N)C(=O)Nc1ccc(Cl)cc1
- Activity (Mus musculus [7]): 15.8 s

Compound: C[C@@H](N)C(=O)Nc1ccc(Cl)cc1
- Activity (Mus musculus [7]): 17.3 s

Compound: Cc1cc(Cl)cc(C)c1NC(=O)[C@@H](C)N
- Activity (Mus musculus [8]): 23.7 s
- ED50 (Mus musculus [3]): 17.8 mg/kg
- Activity (Mus musculus [9]): 23.2 s

Compound: Cc1ccccc1NC(=O)[C@H](C)N
- Activity (Mus musculus [10]): 16.2 s

Compound: Cc1cc(Cl)cc(C)c1NC(=O)[C@H](N)C(C)C
- Activity (Mus musculus [2]): 17 s

Compound: Cc1ccccc1NC(=O)[C@@H](C)N
- Activity (Mus musculus [11]): 17.1 s

Compound: Cc1cccc(C)c1NC(=O)[C@@H](N)CC(C)C
- Activity (Mus musculus [11]): 21.3 s
- Activity (Mus musculus [12]): 20.7 s
- ED50 (Mus musculus [3]): 6.8 mg/kg

Compound: Cc1cccc(C)c1N(C)C(=O)[C@@H](N)C(C)C
- Activity (Mus musculus [11]): 13.6 s

Compound: Cc1cccc(C)c1NC(=S)[C@H](C)N
- Activity (Mus musculus [2]): 18.6 s

Compound: Cc1cccc(C)c1NC(=S)[C@@H](C)N
- Activity (Mus musculus [2]): 18.8 s

Compound: Cc1cc(Cl)cc(C)c1NC(=O)[C@@H](N)C(C)C
- Activity (Mus musculus [2]): 17.2 s

Compound: Cc1cccc(C)c1NC(=O)[C@H](N)CC(C)C
- Activity (Mus musculus [13]): 0.8
- Activity (Mus musculus [14]): 2.2
- Activity (Mus musculus [11]): 20.7 s
- Activity (Mus musculus [15]): 1.5
- Activity (Mus musculus [12]): 23.9 s
- ED50 (Mus musculus [3]): 6.6 mg/kg

Compound: Cc1cccc(C)c1NC(=O)[C@H](N)C(C)C
- Activity (Mus musculus [13]): 0.9
- Activity (Mus musculus [16]): 17.5 s
- Activity (Mus musculus [14]): 2.3
- Activity (Mus musculus [11]): 30.3 s
- Activity (Mus musculus [17]): 14.9 s
- Activity (Mus musculus [15]): 1.2
- Activity (Mus musculus [18]): 23.7 s
- Activity (Mus musculus [19]): 17.2 s
- Activity (Mus musculus [20]): 23.6 s
- Activity (Mus musculus [21]): 15.3 s
- Activity (Mus musculus [22]): 20.6 s
- Activity (Mus musculus [23]): 14.5 s
- Activity (Mus musculus [24]): 18.5 s
- Activity (Mus musculus [12]): 16.9 s
- Activity (Mus musculus [25]): 17.1 s
- Activity (Mus musculus [26]): 16.5 s
- ED50 (Mus musculus [3]): 5.7 mg/kg
- Activity (Mus musculus [27]): 15.1 s

Compound: Cc1cc(Cl)cc(C)c1NC(=O)[C@H](C)N
- Activity (Mus musculus [28]): 1
- Activity (Mus musculus [8]): 26.6 s
- ED50 (Mus musculus [3]): 25.5 mg/kg
- Activity (Mus musculus [9]): 25.1 s
- Activity (Mus musculus [29]): 1.2
- Activity (Mus musculus [30]): 1.4

Compound: Cc1cccc(C)c1N(C)C(=O)[C@H](N)C(C)C
- Activity (Mus musculus [31]): 13.6 s

Compound: Cc1cc(Cl)ccc1NC(=O)[C@@H](N)C(C)C
- Activity (Mus musculus [32]): 19.9 s
- ED50 (Mus musculus [3]): 25.9 mg/kg

Compound: Cc1cc(Cl)ccc1NC(=O)[C@H](N)C(C)C
- Activity (Mus musculus [28]): 0.8
- Activity (Mus musculus [8]): 26.4 s
- ED50 (Mus musculus [3]): 19.6 mg/kg
- Activity (Mus musculus [9]): 27.9 s
- Activity (Mus musculus [29]): 1.3
- Activity (Mus musculus [30]): 1.5

Compound: Cc1cccc(C)c1NC(=O)[C@@H](N)C(C)C
- Activity (Mus musculus [11]): 15.8 s

Compound: Cc1cccc(C)c1NC(=O)[C@@H](C)N [(R)-TOCAINIDE]
- Activity (Mus musculus [4]): 1.4
- Activity (Mus musculus [1]): 17.5 s
- Activity (Mus musculus [5]): 1.7
- Activity (Mus musculus [33]): 18.6 s
- Activity (Mus musculus [2]): 26.5 s
- Activity (Mus musculus [6]): 0.9
- ED50 (Mus musculus [3]): 33.6 mg/kg

Compound: Cc1cccc(C)c1NC(=O)[C@H](C)N [S-TOCAINIDE]
- Activity (Mus musculus [2]): 14.3 s
